For data set [1], the system named is Rattus norvegicus. In words: Percent change in HDL-C,Dose at 3 mg/kg. Format: functional. The method in brief:
(§1)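 Chronic rat model of pre-established hypercholesterolemia: 1 week on high-cholesterol diet, then compound dosed orally once daily for 1 week. Plasma total cholesterol, HDL-C and non-HDL-C expressed as percent change versus control; p < 0.05 flagged.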

Data set [2] concerns Rattus norvegicus. In words: Percent change in HDL-C,Dose at 10 mg/kg. Format: functional. The essentials: as §1
Data set [3] concerns Rattus norvegicus. In words: Percent change in plasma TC in the chronic C-fed rat model of pre-established hypercholesterolemia. Dose at 3 mg/kg. Format: functional. The method in brief:
as §1

The test system of data set [4] is Rattus norvegicus. Description: Percent change in HDL-C,dose at 30 mg/kg. Format: functional. The essentials: as §1
Data set [5] addresses T1, Sterol O-acyltransferase 1 (Rattus norvegicus) (UniProt O70536).
T1 sequence (whole entry): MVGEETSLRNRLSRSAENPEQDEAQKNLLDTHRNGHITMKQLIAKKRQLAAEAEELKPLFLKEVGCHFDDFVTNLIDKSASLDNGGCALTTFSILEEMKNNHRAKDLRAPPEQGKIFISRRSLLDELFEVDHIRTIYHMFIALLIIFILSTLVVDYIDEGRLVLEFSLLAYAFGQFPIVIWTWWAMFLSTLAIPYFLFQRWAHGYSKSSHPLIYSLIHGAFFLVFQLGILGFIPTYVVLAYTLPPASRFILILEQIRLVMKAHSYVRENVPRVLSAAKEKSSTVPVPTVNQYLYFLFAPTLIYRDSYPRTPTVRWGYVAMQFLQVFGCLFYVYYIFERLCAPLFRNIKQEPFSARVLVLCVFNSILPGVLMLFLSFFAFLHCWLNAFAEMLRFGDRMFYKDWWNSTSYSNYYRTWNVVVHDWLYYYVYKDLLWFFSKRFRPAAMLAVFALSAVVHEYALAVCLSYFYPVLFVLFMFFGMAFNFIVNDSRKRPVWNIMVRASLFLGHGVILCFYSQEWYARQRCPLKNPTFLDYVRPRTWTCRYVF
In words: Percent change in plasma total cholesterol in an acute cholesterol-fed rat model of hypercholesterolemia, dose at 3 mg/kg. Format: functional, organism-based. The arrangement: dose 3 mg/kg.

For data set [6], the system named is Canis familiaris. In words: Percent change in plasma cholesterol in dog at 3 mg/kg. Format: functional, Canis lupus familiaris. The essentials:
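Cholesterol-fed female Beagle dogs given bulk drug in capsules before meals, daily for 1 week, at 3 mg/kg po. Plasma total cholesterol compared before and after treatment as percent change; paired two-tailed t-test, n = 6.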

Data set [7] has as its system Rattus norvegicus. Description: Percent change in plasma TC in the chronic C-fed rat model of pre-established hypercholesterolemia. Dose at 10 mg/kg. Format: functional. The essentials: as §1
A further data set addresses O-acyltransferase (Oryctolagus cuniculus, UniProt G1SFD9). In words: Acyl coenzyme A:cholesterol acyltransferase 1 inhibition in vitro measured in rabbit intestinal microsomes. The arrangement: species or system Intestine.
The test system of data set [8] is Rattus norvegicus. Description: Percent change in non-HDL-C,Dose at 3 mg/kg. Format: functional. The essentials: as §1
For data set [9], the system named is Rattus norvegicus. In words: Percent change in non-HDL-C,Dose at 10 mg/kg. Format: functional. The essentials:
as §1

The test system of data set [10] is Canis familiaris. Description: mean blood drug concentration in dog, compound Dose at 3 mg/kg. Format: ADME, organism-based, Canis lupus familiaris. Set-up: dose 3 mg/kg. The following applies: in vivo. The method in brief: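 Cholesterol-fed Beagle dogs dosed at 3 mg/kg. Plasma drug measured by HPLC on a C8 column, acetonitrile/water 4:1 eluent, detection at 190 nm, with a related analog as internal standard. Quantitation limit 40 ng/mL; mean of 6 animals.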

Data set [11] relates to Rattus norvegicus. Description: Percent change in non-HDL-C,dose at 30 mg/kg. Format: functional. The method in brief:
as §1

Data set [12] deals with Rattus norvegicus. In words: (§2) Percent change in plasma TC in the chronic C-fed rat model of pre-established hypercholesterolemia. Dose at 30 mg/kg. Format: functional. The method in brief:
as §1

Data set [13] has as its target T1, Sterol O-acyltransferase 1 (Rattus norvegicus). Description: Percent change in plasma total cholesterol in an acute cholesterol-fed rat model of hypercholesterolemia, dose at 30 mg/kg. Format: functional, organism-based. The arrangement: dose 30 mg/kg.
Data set [14] concerns Rattus norvegicus. Description: Percent change in non-HDL-C Dose at 30 mg/kg. Format: functional. The essentials:
as §1

Data set [15] relates to Rattus norvegicus. In words: Percent change in HDL-Cdose at 30 mg/kg. Format: functional. The method in brief:
as §1

In data set [16] the test system is Rattus norvegicus. In words: Percent change in plasma TC in the chronic C-fed rat model of pre-established hypercholesterolemia. dose at 30 mg/kg. Format: functional. The essentials: as §1
Data set [17] has as its system Rattus norvegicus. In words: Percent change in non-HDL-C, dose at 30 mg/kg. Format: functional. The method in brief:
as §1

In data set [18] the test system is Rattus norvegicus. Description: Percent change in HDL-CDose at 10 mg/kg. Format: functional. The method in brief:
as §1

Data set [19] concerns Rattus norvegicus. Description: Percent change in non-HDL-C Dose at 10 mg/kg. Format: functional. The method in brief:
as §1

For data set [20], the target named is T1, Sterol O-acyltransferase 1 (Rattus norvegicus). The description is as §2. Format: functional, organism-based. Set-up: dose 30 mg/kg. The essentials: as §1
Data set [21] concerns Rattus norvegicus. Description: Percent change in HDL-CDose at 30 mg/kg. Format: functional. The essentials: as §1
For data set [22], the system named is Rattus norvegicus. In words: Percent change in HDL-CDose at 3 mg/kg. Format: functional. The essentials: as §1
Data set [23] concerns Rattus norvegicus. Description: Percent change in non-HDL-C Dose at 3 mg/kg. Format: functional. The method in brief:
as §1

With `CCCCCCCCCCCCN1NN=C(NC(=O)Nc2c(C(C)C)cccc2C(C)C)N1`, the “Delta HDL-C” value was 20% in the data set on Rattus norvegicus [1], 87% in the data set with Rattus norvegicus [2] and 93% in the data set with Rattus norvegicus [4]. For the same molecule, the “Delta TC” value in the data set on Rattus norvegicus [3] was -43%; in data set [5], -61%; with Rattus norvegicus [7], -64%; with Rattus norvegicus [12], -69%; in data set [13] it was -67%. In addition, the Delta plasma cholesterol with Canis familiaris [6] is -39%. For the same molecule, the half-maximal inhibitory concentration (IC50) – broadly, the point on the concentration scale where inhibition reaches its midpoint – against O-acyltransferase was determined as 14 nM. In addition, the Non-HDL-C is -47% with Rattus norvegicus [8], -72% in the data set on Rattus norvegicus [9] and -78% with Rattus norvegicus [11]. In addition, in the data set with Canis familiaris [10], the Plasma level stood at 29.3 ng/mL.
Take `CCCCCCCCCCc1cc(NC(=O)Nc2c(C(C)C)cccc2C(C)C)on1`: the Non-HDL-C in the data set with Rattus norvegicus [14] is -14%. Further, the “Delta HDL-C” value in the data set with Rattus norvegicus [15] is listed as -6%. For the same molecule, the Delta TC was -61% in [5], -13% in the data set on Rattus norvegicus [16] and -69% in data set [13]. At O-acyltransferase, this molecule had an IC50 of 29 nM.
Consider `CCCCCCCCCCCCCc1cc(NC(=O)Nc2c(C(C)C)cccc2C(C)C)no1`, for which, in the data set with Rattus norvegicus [4], the “Delta HDL-C” value is given as 33%. For the same molecule, the results for the Delta TC (in [5]; in the data set with Rattus norvegicus [16]; in data set [13]) were -59%, -40% and -62%, respectively. This molecule registered a half-inhibitory concentration (IC50) against O-acyltransferase of 14 nM. Moreover, in the data set with Rattus norvegicus [17], the Non-HDL-C was -45%.
As to `CCCCCCCCCCCCCCN1NN=C(NC(=O)Nc2c(C(C)C)cccc2C(C)C)N1`, the results for the Non-HDL-C in the data set with Rattus norvegicus [14], in the data set with Rattus norvegicus [19] and in the data set with Rattus norvegicus [23] were -68%, -61% and -48%, respectively. Besides, the “Delta HDL-C” value in the data set on Rattus norvegicus [18] is reported as 87%; in the data set with Rattus norvegicus [21], 93%; in the data set on Rattus norvegicus [22], 47%. Besides, the “Delta TC” value in the data set with Rattus norvegicus [3] is -43%; in data set [5] it was -56%; in data set [20], -61%; with Rattus norvegicus [7] it was -53%; in [13], -65%. Further, in the data set on Canis familiaris [6], the Delta plasma cholesterol is reported as -22%. Further, the IC50 on O-acyltransferase worked out at 12 nM.
